Data published in ChEMBL document CHEMBL2375304, “Synthesis and anticancer activity of novel 2-pyridyl hexahyrocyclooctathieno[2,3-d]pyrimidine derivatives” (2013).

Columns and labels:
Type in all cases: functional
Hs-578T = experiment: Growth inhibition of human Hs578T cells at 10^-5 M after 48 hrs by Sulforhodamine B assay relative to control; settings: read-out: GI
Outline: (§1)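 Single-dose screen at 10⁻⁵ M. Cells are preincubated 24 h at 37 °C in 5% CO2, then exposed to the compound, diluted from a DMSO stock into medium with gentamicin, for 48 h. Adherent cells are fixed with cold TCA (final 10%) and suspension cells with TCA (final 16%). Cells are stained with 0.4% SRB in 1% acetic acid and bound dye is read at 515 nm. Percent growth inhibition is taken against control wells and time-zero plates.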

HOP-62 = experiment: Growth inhibition of human HOP62 cells at 10^-5 M after 48 hrs by Sulforhodamine B assay relative to control; settings: HOP-62, 48 h, read-out: GI; outline: as §1
[1] = Growth inhibition of human HCC2998 cells at 10^-5 M after 48 hrs by Sulforhodamine B assay relative to control; settings: HCC 2998, 48 h, read-out: GI; outline: as §1
RPMI-8226 [2] = experiment: Growth inhibition of human RPMI8226 cells at 10^-5 M after 48 hrs by Sulforhodamine B assay relative to control; settings: RPMI-8226, 48 h, read-out: GI
Outline: (§2)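 Single-dose primary screen at 10⁻⁵ M across 49 lines. Cells were plated 24 h beforehand, with a TCA-fixed time-zero plate, then exposed 48 h at 37 °C, 5% CO2. Cells were fixed with cold TCA, stained with SRB and read at 515 nm. Percent growth was calculated against time-zero and untreated-control absorbances.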

HL-60(TB) = experiment: Growth inhibition of human HL-60(TB) cells at 10^-5 M after 48 hrs by Sulforhodamine B assay relative to control; settings: HL-60, 48 h, read-out: GI
Outline: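 First-stage single-dose screen at 10⁻⁵ M. Cells pre-incubated 24 h at 37 °C, 5% CO2, then exposed to drug for 48 h. Settled cells fixed with TCA (final 16%), SRB-stained and read at 515 nm. Percentage growth inhibition is derived from treated, untreated control and time-zero absorbances.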

M14 [3] = experiment: Growth inhibition of human M14 cells at 10^-5 M after 48 hrs by Sulforhodamine B assay relative to control; settings: M14, 48 h, read-out: GI; outline: as §1
OVCAR-3 [4] = experiment: Growth inhibition of human OVCAR3 cells at 10^-5 M after 48 hrs by Sulforhodamine B assay relative to control; settings: OVCAR-3, 48 h, read-out: GI; outline: as §2
MDA-MB-468 = experiment: Growth inhibition of human MDA-MB-468 cells at 10^-5 M after 48 hrs by Sulforhodamine B assay relative to control; settings: MDA-MB-468, 48 h, read-out: GI; outline: as §2
IGROV-1 = experiment: Growth inhibition of human IGROV1 cells at 10^-5 M after 48 hrs by Sulforhodamine B assay relative to control; settings: IGROV-1, 48 h, read-out: GI; outline: as §1
BT-549 = experiment: Growth inhibition of human BT549 cells at 10^-5 M after 48 hrs by Sulforhodamine B assay relative to control; settings: BT-549, 48 h, read-out: GI; outline: as §1
UACC-257 = experiment: Growth inhibition of human UACC257 cells after 48 hrs by Sulforhodamine B assay; settings: UACC-257, 48 h
Outline: (§3)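 Five-concentration stage in the […]-cell-line panel, using 10-fold or ½-log serial dilutions made from a DMSO stock (400-fold). Cells were preincubated 24 h at 37 °C, then drug-exposed 48 h. A time-zero plate was fixed with TCA at dosing, adherent cells were fixed with cold TCA (10% final), and protein was stained with SRB, absorbance 515 nm. GI50 was where [(Ti−Tz)/(C−Tz)]×100 = 50, from the percent growth vs log concentration plot, expressed as log10 GI50.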

SK-MEL-5 = experiment: Growth inhibition of human SK-MEL-5 cells after 48 hrs by Sulforhodamine B assay; settings: SK-MEL-5, 48 h
Outline: (§4)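 Cells were preincubated 24 h at 37 °C, 5% CO2, and a time-zero plate was TCA-fixed. Five concentrations were made by serial dilution from a DMSO stock (400-fold the top concentration) and incubated 48 h. Adherent cells were fixed with 10% final TCA and suspension cells with 16%. Plates were stained with 0.4% SRB and read at 515 nm. GI50 is the concentration giving 50% reduction in net protein increase versus control.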

HCT-15 = experiment: Growth inhibition of human HCT15 cells after 48 hrs by Sulforhodamine B assay; settings: HCT-15, 48 h
Outline: (§5)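 Five-concentration SRB assay using 10-fold or ½-log serial dilutions from a DMSO stock. Exposure is 48 h at 37 °C in 5% CO2 after 24 h preincubation. TCA fixation is followed by SRB staining and a reading at 515 nm. Percentage growth is computed from time-zero, control and treated absorbances. GI50 is the concentration where [(Ti−Tz)/(C−Tz)]×100 = 50, read from the plot against log concentration.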

RXF 393 = experiment: Growth inhibition of human RXF393 cells after 48 hrs by Sulforhodamine B assay; settings: RXF 393, 48 h; outline: as §4
OVCAR-3 [5] = experiment: Growth inhibition of human OVCAR3 cells after 48 hrs by Sulforhodamine B assay; settings: OVCAR-3, 48 h; outline: as §4
SF-539 = experiment: Growth inhibition of human SF539 cells after 48 hrs by Sulforhodamine B assay; settings: SF-539, 48 h; outline: as §4
NCI-H23 = experiment: Growth inhibition of human NCI-H23 cells after 48 hrs by Sulforhodamine B assay; settings: NCI-H23, 48 h; outline: as §4
RPMI-8226 [6] = experiment: Growth inhibition of human RPMI8226 cells after 48 hrs by Sulforhodamine B assay; settings: RPMI-8226, 48 h; outline: as §4
TK-10 = experiment: Growth inhibition of human TK10 cells after 48 hrs by Sulforhodamine B assay; settings: TK-10, 48 h; outline: as §3
NCI-H460 = experiment: Growth inhibition of human NCI-H460 cells after 48 hrs by Sulforhodamine B assay; settings: NCI-H460, 48 h; outline: as §4
NCI-H522 = experiment: Growth inhibition of human NCI-H522 cells after 48 hrs by Sulforhodamine B assay; settings: NCI-H522, 48 h; outline: as §4
M14 [7] = experiment: Growth inhibition of human M14 cells after 48 hrs by Sulforhodamine B assay; settings: M14, 48 h; outline: as §5
KM12 = experiment: Growth inhibition of human KM12 cells after 48 hrs by Sulforhodamine B assay; settings: KM12, 48 h; outline: as §5
LOX IMVI = experiment: Growth inhibition of human LOXIMVI cells after 48 hrs by Sulforhodamine B assay; outline: as §5
A498 = experiment: Growth inhibition of human A498 cells after 48 hrs by Sulforhodamine B assay; settings: A498, 48 h; outline: as §5
CAKI-1 = experiment: Growth inhibition of human CAKI-1 cells after 48 hrs by Sulforhodamine B assay; settings: CAKI-1, 48 h; outline: as §5

SMILES | inhibition of growth at 10 µM (Hs-578T) [%] | inhibition of growth at 10 µM (HOP-62) [%] | inhibition of growth at 10 µM [1] [%] | inhibition of growth at 10 µM (RPMI-8226 [2]) [%] | inhibition of growth at 10 µM (HL-60(TB)) [%] | inhibition of growth at 10 µM (M14 [3]) [%] | inhibition of growth at 10 µM (OVCAR-3 [4]) [%] | inhibition of growth at 10 µM (MDA-MB-468) [%] | inhibition of growth at 10 µM (IGROV-1) [%] | inhibition of growth at 10 µM (BT-549) [%] | GI50 (UACC-257) [µM] | GI50 (SK-MEL-5) [µM] | GI50 (HCT-15) [µM] | GI50 (RXF 393) [µM] | GI50 (OVCAR-3 [5]) [µM] | GI50 (SF-539) [µM] | GI50 (NCI-H23) [µM] | GI50 (RPMI-8226 [6]) [µM] | GI50 (TK-10) [µM] | GI50 (NCI-H460) [µM] | other results
COc1ccc(N2CCN(c3nc(-c4ccncc4)nc4sc5c(c34)CCCCCC5)CC2)cc1 | -5.59 | 0.29 | -11.5 | 28.8 | 15.2 | -0.58 | 9.75 | 0.83 | 3.43 | -17.1 |  |  |  |  |  |  |  |  |  |  | 
COc1ccc(N2CCN(c3nc(-c4ccccn4)nc4sc5c(c34)CCCCCC5)CC2)cc1 |  |  |  |  |  |  |  |  |  |  | 7.24 | 2.82 | 4.27 | > 100 | 8.71 | 67.6 | 17 | 3.72 | > 100 | 4.68 | GI50 (NCI-H522): 18.6 µM; GI50 (M14 [7]): 5.37 µM; GI50 (KM12): 5.13 µM; GI50 (LOX IMVI): 6.31 µM; GI50 (A498): 3.31 µM; GI50 (CAKI-1): 5.37 µM
c1ccc(N2CCN(c3nc(-c4ccncc4)nc4sc5c(c34)CCCCCC5)CC2)cc1 | -12.9 | -5.44 | -14 | 3.42 | 2.53 | -8.43 | 7.59 | 3.79 | 0.86 | -14.1 |  |  |  |  |  |  |  |  |  |  | 
c1ccc(N2CCN(c3nc(-c4ccccn4)nc4sc5c(c34)CCCCCC5)CC2)cc1 | 6.17 | 36.2 | 13.7 | 57.5 |  | 27.1 | 27 | 30.1 | 62.9 | 2.77 |  |  |  |  |  |  |  |  |  |  | 
CN1CCN(c2nc(-c3ccncc3)nc3sc4c(c23)CCCCCC4)CC1 |  |  |  |  |  |  |  |  |  |  | 10.7 | 7.94 | 11.2 | 4.07 | 13.5 | 8.32 | 11.5 | 8.32 | 6.76 | 13.5 | GI50 (NCI-H522): 12 µM; GI50 (M14 [7]): 5.37 µM; GI50 (KM12): 13.5 µM; GI50 (LOX IMVI): 8.32 µM; GI50 (A498): 1.05 µM; GI50 (CAKI-1): 3.47 µM
CN1CCN(c2nc(-c3ccccn3)nc3sc4c(c23)CCCCCC4)CC1 | 6.23 | -3.13 | 4.02 | 12.4 | 4.37 | 6.12 | -5.6 | 5.4 | 6.64 | 10.3 |  |  |  |  |  |  |  |  |  |  | 
c1cc(-c2nc(N3CCOCC3)c3c4c(sc3n2)CCCCCC4)ccn1 | -13.3 | 1.14 | -8.59 | 32.2 | 24.6 | -15.4 | 15.4 | 11.8 | 1.53 | -20.4 |  |  |  |  |  |  |  |  |  |  | 
NNc1nc(-c2ccncc2)nc2sc3c(c12)CCCCCC3 | -13.7 | 4.03 | -16 | 12.1 | 16.4 | -11.9 | -0.84 | 20.1 | -16.5 | 1.1 |  |  |  |  |  |  |  |  |  |  | 
c1ccc(-c2nc(N3CCOCC3)c3c4c(sc3n2)CCCCCC4)nc1 |  |  |  |  |  |  |  |  |  |  | 11 | 2 | 3.39 | 8.32 | 4.57 | 12.9 | 6.03 | 2.14 | 9.33 | 5.89 | GI50 (NCI-H522): 5.89 µM; GI50 (M14 [7]): 4.17 µM; GI50 (KM12): 4.27 µM; GI50 (LOX IMVI): 5.25 µM; GI50 (A498): 1.66 µM; GI50 (CAKI-1): 2.29 µM
Clc1nc(-c2ccncc2)nc2sc3c(c12)CCCCCC3 | 6.64 | -9.05 | -12.3 | 0.89 | 3.12 | -7.52 | -5.97 | 39.6 | 7.04 | -2.76 |  |  |  |  |  |  |  |  |  |  | 
NNc1nc(-c2ccccn2)nc2sc3c(c12)CCCCCC3 |  |  |  |  |  |  |  |  |  |  | 6.61 | 3.16 | 1.12 | 6.76 | 5.37 | 11 | 8.91 | 3.24 | 9.12 | 4.17 | GI50 (NCI-H522): 12 µM; GI50 (M14 [7]): 5.5 µM; GI50 (KM12): 6.46 µM; GI50 (LOX IMVI): 6.17 µM; GI50 (A498): 1.86 µM; GI50 (CAKI-1): 0.575 µM
O=c1[nH]c(-c2ccncc2)nc2sc3c(c12)CCCCCC3 |  |  |  |  |  |  |  |  |  |  | > 100 | > 100 | > 100 | > 100 | > 100 | > 100 | > 100 | > 100 | > 100 | > 100 | GI50 (NCI-H522): > 100 µM; GI50 (M14 [7]): > 100 µM; GI50 (KM12): > 100 µM; GI50 (LOX IMVI): > 100 µM; GI50 (A498): > 100 µM; GI50 (CAKI-1): > 100 µM
Clc1nc(-c2ccccn2)nc2sc3c(c12)CCCCCC3 | 8.7 | 13.4 | 36.6 | 4.46 | 3.98 | 13.2 | -7.89 | 184 | 10.2 | 14.9 |  |  |  |  |  |  |  |  |  |  | 
O=c1[nH]c(-c2ccccn2)nc2sc3c(c12)CCCCCC3 |  |  |  |  |  |  |  |  |  |  | > 100 | 2.95 | 2.34 | 7.41 | 8.51 | 7.76 | 11 | 3.63 | > 100 | 1.91 | GI50 (NCI-H522): > 100 µM; GI50 (M14 [7]): 4.07 µM; GI50 (KM12): 4.07 µM; GI50 (LOX IMVI): 1.1 µM; GI50 (A498): 1.32 µM; GI50 (CAKI-1): 3.31 µM
